ChEMBL document CHEMBL4350999, “Enhanced tumor retention of NTSR1-targeted agents by employing a hydrophilic cysteine cathepsin inhibitor” (Eur J Med Chem, 2019)
Activity calls are given as the source filed them. The rule behind the calls is not given here.

Tests used:
[1] = molecular target: Procathepsin L (Homo sapiens, UniProt P07711); assay: Binding affinity to human liver cathepsin L assessed as protein-conjugate adduct formation incubated for 30 mins using 177Lu labelled compound by SDS-PAGE analysis
Summary of the method: (§1)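 Purified human liver CatB or CatL (3 nM) in 50 mM sodium acetate/1 mM EDTA pH 5.0 incubated 30 min with 177Lu conjugate (500,000 cpm) in Tris/MgCl2/DTT buffer pH 5.5, alone or with E-64 (10 μM) or N1 (20 μM). Mixtures heated 85 °C 2 min, run on 16% tris-glycine gel at 110 V for 90 min, and read by phosphor autoradiography.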

[2] = Drug retention in tumor of mouse xenografted with human HT-29 cells assessed as conjugate adduct formation at 29.6 MBq measured after 72 hrs using 177Lu labelled compound by SDS-PAGE analysis; type: ADME, tissue-based, Neoplasm; settings: in vivo
Summary of the method: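 HT-29 xenograft mice given 800 μCi (29.6 MBq) 177Lu conjugate i.v. and killed at 72 h. Tumor, liver and kidney homogenized in RIPA with protease inhibitor and supernatants run on SDS-PAGE autoradiography. Other supernatant aliquots filtered through 10 kDa MWCO devices to give the % macromolecule-associated radioactivity; n = 3.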

[3] = Drug internalization in cytoplasm of human HT-29 cells within 2 hrs using Eu labelled compound by lysotracker green staining confocal microscopic analysis; type: ADME, subcellular; settings: ht-29, 2 h
Summary of the method: (§2)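 HT-29 cells (1.25 × 10^5/well) incubated 2 h at 37 °C with natEu conjugate (5 μM), with or without N1 (20 μM). Lysotracker Green (100 nM) added for 1 h; cells washed, formaldehyde-fixed and imaged confocally at 405/488 nm excitation. Mean pixel intensity normalized to cell count.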

[4] = molecular target: T1, Cathepsin B (Homo sapiens, UniProt P07858); assay: Inhibition of human liver cathepsin B assessed as second order rate constant using Z-Arg-Arg-AMC as substrate measured every 5 mins for 1 hr by fluorescence assay
Summary of the method: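 Human liver cathepsin B, 2 nM final, in 0.1 M phosphate pH 5.8 (1 mM EDTA, 2.7 mM DTT, 0.03% Brij35). Enzyme mixed with conjugate (1–500 nM final), then Z-Arg-Arg-AMC added (800 μM final); 37 °C. […] Biological triplicate.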

[5] = molecular target: T1, Cathepsin B; assay: Binding affinity to human liver cathepsin B assessed as protein-conjugate adduct formation incubated for 30 mins using 177Lu labelled compound by SDS-PAGE analysis; summary of the method: as §1
[6] = molecular target: Neurotensin receptor type 1 (Homo sapiens, UniProt P30989); assay: Substrate activity at neurotensin receptor in human HT-29 cells assessed as reduction in drug uptake in presence of NTRS1 peptide N1 using Eu labelled compound measured at 2 hrs by lysotracker green staining based confocal microscopic analysis; type: cell-based; set-up: scale not given: the % may be the effect or the level left
Summary of the method: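 HT-29 cells (1.25 × 10^5/well) were given natEu-labeled conjugate (5 μM) with or without NTSR1 peptide N1 (20 μM) for 2 h at 37 °C. LysoTracker Green (100 nM) was added for 1 h. Cells were PBS washed, formaldehyde fixed and imaged by confocal microscopy (ex 405 and 488 nm). Mean pixel intensity was normalized to cell count.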

[7] = Drug uptake in human HT-29 cells measured after 240 mins using 177Lu labelled compound by gamma counter method relative to control; type: ADME, cell-based; settings: ht-29, 4 h
Summary of the method: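 HT-29 cells (~1 × 10^6 in 1 mL medium) were incubated with 177Lu-conjugate (100,000 cpm) at 37 °C and sampled at 15–240 min. After medium washes, surface-bound activity was stripped with pH 2.8 glycine-HCl/NaCl buffer, and the internalized fraction was taken from the 1% SDS lysate. Fractions were gamma-counted as % of total added activity; mean ± SD, n = 3.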

[8] = Stability of 177Lu labelled compound in human serum assessed as parent compound remaining at 37 degC after 3 hrs by RP-HPLC analysis; type: ADME, cell-free; settings: read-out: Stability
Summary of the method: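 Radioconjugate (1.5 mCi, 55.5 MBq) was incubated in 300 μL human serum at 37 °C. At 1, 3 and 24 h, acetonitrile was added and samples were spun at 12,000×g for 5 min. Supernatant was dried under nitrogen, reconstituted in water and analyzed by radio-HPLC.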

[9] = Drug localization in endolysosomal vesicles of human HT-29 cells measured at 2 hrs using Eu labelled compound by lysotracker green staining based confocal microscopic analysis; type: ADME, subcellular; settings: ht-29, 2 h; summary of the method: as §2
[10] = Ratio of drug uptake in SCID mouse xenograted with human HT-29 cells assessed as tumour retention to drug uptake in kidney of SCID mouse xenografted with human HT-29 cells measured after 4 hrs using 177Lu labelled compound; type: ADME, tissue-based, Tumor/Kidney
Summary of the method: (§3)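 Female SCID mice (5 weeks old) received s.c. flank HT-29 cells (5 × 10^6 in Matrigel). At ~80 mm3, two weeks later, mice were randomized and given 10 μCi (0.37 MBq) of purified 177Lu conjugate i.v. by tail vein. Mice were killed at 4, 24 or 72 h. Tissues were weighed and gamma counted as %ID/g, mean ± SD, n = 5. Tumor-to-tissue ratios were calculated.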

[11] = Ratio of drug uptake in SCID mouse xenograted with human HT-29 cells assessed as tumour retention to drug uptake in muscle of SCID mouse xenografted with human HT-29 cells measured after 4 hrs using 177Lu labelled compound; type: ADME, tissue-based, Tumor/Muscle; summary of the method: as §3
[12] = Ratio of drug uptake in SCID mouse xenograted with human HT-29 cells assessed as tumour retention to drug uptake in spleen of SCID mouse xenografted with human HT-29 cells measured after 4 hrs using 177Lu labelled compound; type: ADME, tissue-based, Tumor/Spleen; summary of the method: as §3
[13] = Ratio of drug uptake in SCID mouse xenograted with human HT-29 cells assessed as tumour retention to drug uptake in pancreas of SCID mouse xenografted with human HT-29 cells measured after 24 hrs using 177Lu labelled compound; type: ADME, tissue-based, Tumor/Pancreas; summary of the method: as §3
[14] = Ratio of drug uptake in SCID mouse xenograted with human HT-29 cells assessed as tumour retention to drug uptake in muscle of SCID mouse xenografted with human HT-29 cells measured after 24 hrs using 177Lu labelled compound; type: ADME, tissue-based, Tumor/Muscle; summary of the method: as §3
[15] = Ratio of drug uptake in SCID mouse xenograted with human HT-29 cells assessed as tumour retention to drug uptake in kidney of SCID mouse xenografted with human HT-29 cells measured after 24 hrs using 177Lu labelled compound; type: ADME, tissue-based, Tumor/Kidney; summary of the method: as §3
[16] = Ratio of drug uptake in SCID mouse xenograted with human HT-29 cells assessed as tumour retention to drug uptake in lung of SCID mouse xenografted with human HT-29 cells measured after 24 hrs using 177Lu labelled compound; type: ADME, tissue-based, Tumor/Lung; summary of the method: as §3
[17] = Drug internalization in human HT-29 cells assessed as efflux percentage measured at 24 hrs using 177Lu labelled compound by gamma counter method relative to control; type: ADME, cell-based; settings: ht-29, 24 h
Summary of the method: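 HT-29 cells (~1 × 10^6) loaded 2 h at 37 °C with 177Lu conjugate (100,000 cpm), washed, then given fresh medium. Medium collected and replaced at 1, 2, 4, 8, 24 h and gamma-counted; cells lysed in 10% SDS at 24 h. Efflux expressed as % of total internalized activity (effluxed + cell-retained); n = 3.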

[18] = Ratio of drug uptake in SCID mouse xenograted with human HT-29 cells assessed as tumour retention to drug uptake in lung of SCID mouse xenografted with human HT-29 cells measured after 72 hrs using 177Lu labelled compound; type: ADME, tissue-based, Tumor/Lung; summary of the method: as §3
[19] = Ratio of drug uptake in SCID mouse xenograted with human HT-29 cells assessed as tumour retention to drug uptake in liver of SCID mouse xenografted with human HT-29 cells measured after 4 hrs using 177Lu labelled compound; type: ADME, tissue-based, Tumor/Liver; summary of the method: as §3

Chain of Procathepsin L (P07711 114-333 limits assumed): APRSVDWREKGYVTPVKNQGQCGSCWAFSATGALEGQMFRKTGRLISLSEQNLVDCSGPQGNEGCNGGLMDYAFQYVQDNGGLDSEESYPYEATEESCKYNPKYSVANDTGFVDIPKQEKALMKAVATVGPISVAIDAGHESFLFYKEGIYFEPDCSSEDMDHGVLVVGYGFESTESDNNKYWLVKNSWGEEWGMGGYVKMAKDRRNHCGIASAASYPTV
Chain of Neurotensin receptor type 1 (P30989 whole entry): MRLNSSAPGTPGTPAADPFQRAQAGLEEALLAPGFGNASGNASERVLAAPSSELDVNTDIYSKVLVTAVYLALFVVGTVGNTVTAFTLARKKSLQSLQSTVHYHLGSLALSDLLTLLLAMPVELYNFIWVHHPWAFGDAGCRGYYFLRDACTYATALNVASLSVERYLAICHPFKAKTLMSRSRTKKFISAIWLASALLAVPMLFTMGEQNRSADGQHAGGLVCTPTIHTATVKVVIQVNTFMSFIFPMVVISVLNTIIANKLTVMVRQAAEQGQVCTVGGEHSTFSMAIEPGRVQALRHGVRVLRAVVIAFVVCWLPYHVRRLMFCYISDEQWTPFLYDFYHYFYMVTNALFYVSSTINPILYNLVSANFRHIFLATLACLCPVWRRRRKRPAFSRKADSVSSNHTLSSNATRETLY

SMILES: Cc1cc(O)cc(C)c1C[C@H](NC(=O)[C@@H]1CCCN1C(=O)[C@H](CCCNC(=N)N)NC(=O)[C@H](CCCNC(=N)N)N(C)C(=O)[C@@H]1CCCN1C(=O)[C@H](CCCCN)NC(=O)[C@@H](CO)NC(=O)[C@@H](CO)NC(=O)[C@@H](CO)NC(=O)[C@H](Cc1cn(CCNC(=O)[C@H](CCCNC(=N)N)NC(=O)[C@H](CC(C)C)NC(=O)CCC(=O)O)nn1)NC(=O)CN1CCN(CC(=O)O)CCN(CC(=O)O)CCN(CC(=O)O)CC1)C(=O)N[C@H](C(=O)N[C@@H](CC(C)C)C(=O)O)C(C)(C)C
- Activity [1]: inactive
- Drug uptake [2]: Not Active
- Drug uptake [3]: Active
- inhibition [4]: inactive
- Activity [5]: inactive
- Activity [6]: 65%
- Drug uptake [7]: 6%
- remaining at 3 h [8]: 74.3%
- Drug uptake [9]: Active

SMILES: Cc1cc(O)cc(C)c1C[C@H](NC(=O)[C@@H]1CCCN1C(=O)[C@H](CCCNC(=N)N)NC(=O)[C@H](CCCNC(=N)N)N(C)C(=O)[C@@H]1CCCN1C(=O)[C@H](CCCCN)NC(=O)[C@@H](CO)NC(=O)[C@@H](CO)NC(=O)[C@@H](CO)NC(=O)[C@H](Cc1cn(CCNC(=O)[C@H](CCCNC(=N)N)NC(=O)[C@H](CC(C)C)NC(=O)C2OC2C(=O)O)nn1)NC(=O)CN1CCN(CC(=O)O)CCN(CC(=O)O)CCN(CC(=O)O)CC1)C(=O)N[C@H](C(=O)N[C@@H](CC(C)C)C(=O)O)C(C)(C)C (stereo partly drawn)
- Ratio [10]: 0.1
- Activity [1]: Active
- Drug uptake [2]: Active
- Ratio [11]: 94
- Drug uptake [3]: Active
- Ratio [12]: 5
- Ratio [13]: 36
- Ratio [14]: 137
- K [4]: 67000 M⁻¹ s⁻¹
- Ratio [15]: 0.08
- Ratio [16]: 15
- Drug uptake [17]: 50%
- Activity [5]: Active
- Ratio [18]: 10
- Ratio [19]: 8.4
- Activity [6]: 63.7%
- Drug uptake [7]: 6%
- remaining at 3 h [8]: 65.6%
- Drug uptake [9]: Active

SMILES: Cc1cc(C)c(C(=O)OCC(=O)[C@H](CCCCNC(=O)CNC(=O)[C@@H](CO)NC(=O)[C@@H](CO)NC(=O)[C@@H](CO)NC(=O)Cn2cc(C[C@H](NC(=O)CN3CCN(CC(=O)O)CCN(CC(=O)O)CCN(CC(=O)O)CC3)C(=O)N[C@H](CO)C(=O)N[C@H](CO)C(=O)N[C@H](CO)C(=O)N[C@@H](CCCCN)C(=O)N3CCC[C@H]3C(=O)N(C)[C@@H](CCCNC(=N)N)C(=O)N[C@@H](CCCNC(=N)N)C(=O)N3CCC[C@H]3C(=O)N[C@@H](Cc3c(C)cc(O)cc3C)C(=O)N[C@H](C(=O)N[C@@H](CC(C)C)C(=O)O)C(C)(C)C)nn2)NC(=O)[C@H](Cc2ccccc2)NC(=O)OCc2ccccc2)c(C)c1
- Ratio [10]: 0.13
- Ratio [11]: 15
- Ratio [12]: 0.5
- Ratio [13]: 17
- Ratio [14]: 30
- Ratio [15]: 0.15
- Ratio [16]: 2.2
- Drug uptake [17]: 39%
- Ratio [18]: 2.6
- Ratio [19]: 0.2
